From ChEMBL document CHEMBL4339192, “De Novo Designed Amphipathic α-Helical Antimicrobial Peptides Incorporating Dab and Dap Residues on the Polar Face To Treat the Gram-Negative Pathogen, Acinetobacter baumannii” (J Med Chem, 2019)
Converted amounts (≈) assume the structure as drawn. Where a SMILES comes first, the peptide text is derived from it. [ ]: non-standard residue; d: D form. Dap = NC[C@H](N)C(=O)O

How the values were obtained:
[1] = tested on: Acinetobacter baumannii; test: Antibacterial activity against Acinetobacter baumannii isolate 977751 measured after 24 hrs by microtiter dilution method; format: functional; settings: isolate 977751, 24 h
In short: (§1)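 Broth microdilution in Mueller-Hinton (MH) medium. […] Plates were incubated 24 h at 37 °C. MIC was the lowest peptide concentration that inhibited growth, based on three sets of replicates.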

[2] = tested on: Acinetobacter baumannii; test: Ratio of MIC for Acinetobacter baumannii 649 measured in presence of 25% human serum to MIC for Acinetobacter baumannii 649 in absence of 25% human serum; format: functional
In short: (§2)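 Blood strain 649 was tested by MH broth microdilution with and without 25% (v/v) human serum added to the medium. The test used a final inoculum of 5 × 10^5 cfu/mL and incubation at 37 °C. The ratio is the MIC in serum over the MIC in MH alone.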

[3] = Therapeutic index, ratio of HC50 for human RBC to MIC for polymyxin B/colistin-resistant Acinetobacter baumannii M89955; format: toxicity; settings: human red blood cells, read-out: TI
In short: (§3)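 T.I. = HC50/MIC. For HC50, peptide (quantified by amino acid analysis) was two-fold serially diluted over 12 concentrations up to 1000 μg/mL. It was incubated with 1% fresh human erythrocytes in PBS, pH 7.4, for 18 h at 37 °C. After 800g centrifugation, hemoglobin was read at 570 nm against water (100%) and no-peptide (0%) controls. HC50 came from a lysis-versus-concentration plot, average of 3 replicates.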

[4] = tested on: Acinetobacter baumannii; test: Antibacterial activity against Acinetobacter baumannii isolate 9383370 measured after 24 hrs by microtiter dilution method; format: functional; settings: isolate 9383370, 24 h; in short: as §1
[5] = Hemolytic activity against human RBC measured after 18 hrs by spectrophotometric method; format: ADME, cell-based, Erythrocyte; settings: human red blood cells (erythrocytes)
In short: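 Peptide (amount by amino acid analysis), two-fold serial dilutions at 12 concentrations up to 1000 μg/mL, with 1% human erythrocytes in PBS pH 7.4, 37 °C, 18 h. Unlysed cells removed by centrifugation (800g); hemoglobin read at 570 nm. Water-lysed cells = 100%, no-peptide cells = 0%. HC50 from plot of % lysis vs concentration (μM), average of 3 replicates.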

[6] = tested on: Acinetobacter baumannii; test: Antibacterial activity against polymyxin B/colistin-resistant Acinetobacter baumannii M89953 measured after 24 hrs by microtiter dilution method; format: functional; settings: M89953, 24 h; in short: as §1
[7] = tested on: Acinetobacter baumannii; test: Antibacterial activity against polymyxin B/colistin-resistant Acinetobacter baumannii M89963 measured after 24 hrs by microtiter dilution method; format: functional; settings: M89963, 24 h; in short: as §1
[8] = tested on: Acinetobacter baumannii; test: Antibacterial activity against Acinetobacter baumannii isolate 1010282 measured after 24 hrs by microtiter dilution method; format: functional; settings: isolate 1010282, 24 h; in short: as §1
[9] = tested on: Acinetobacter baumannii; test: Antibacterial activity against Acinetobacter baumannii 649 measured after 24 hrs by microtiter dilution method; format: functional; settings: Acinetobacter baumannii, 649, 24 h; in short: as §1
[10] = tested on: Acinetobacter baumannii; test: Antibacterial activity against Acinetobacter baumannii isolate 1018887 measured after 24 hrs by microtiter dilution method; format: functional; settings: isolate 1018887, 24 h; in short: as §1
[11] = tested on: Acinetobacter baumannii; test: Antibacterial activity against Acinetobacter baumannii 649 measured after 24 hrs in presence of 25% human serum by microtiter dilution method; format: functional; settings: Acinetobacter baumannii, 649, 24 h; in short: as §2
[12] = tested on: Acinetobacter baumannii; test: Antibacterial activity against Acinetobacter baumannii isolate 1035794 measured after 24 hrs by microtiter dilution method; format: functional; settings: isolate 1035794, 24 h; in short: as §1
[13] = tested on: Acinetobacter baumannii; test: Antibacterial activity against polymyxin B/colistin-resistant Acinetobacter baumannii M89951 measured after 24 hrs by microtiter dilution method; format: functional; settings: M89951, 24 h; in short: as §1
[14] = tested on: Acinetobacter baumannii; test: Antibacterial activity against polymyxin B/colistin-resistant Acinetobacter baumannii M89952 measured after 24 hrs by microtiter dilution method; format: functional; settings: M89952, 24 h; in short: as §1
[15] = tested on: Acinetobacter baumannii; test: Antibacterial activity against Acinetobacter baumannii isolate 1010245 measured after 24 hrs by microtiter dilution method; format: functional; settings: isolate 1010245, 24 h; in short: as §1
[16] = Therapeutic index, ratio of HC50 for human RBC to MIC for polymyxin B/colistin-resistant Acinetobacter baumannii M89952; format: toxicity; settings: human red blood cells, read-out: TI; in short: as §3
[17] = tested on: Acinetobacter baumannii; test: Antibacterial activity against polymyxin B/colistin-resistant Acinetobacter baumannii M89949 measured after 24 hrs by microtiter dilution method; format: functional; settings: M89949, 24 h; in short: as §1
[18] = tested on: Acinetobacter baumannii; test: Antibacterial activity against Acinetobacter baumannii isolate 963659 measured after 24 hrs by microtiter dilution method; format: functional; settings: isolate 963659, 24 h; in short: as §1
[19] = Therapeutic index, ratio of HC50 for human RBC to MIC for polymyxin B/colistin-resistant Acinetobacter baumannii M89951; format: toxicity; settings: human red blood cells, read-out: TI; in short: as §3
[20] = Therapeutic index, ratio of HC50 for human RBC to MIC for polymyxin B/colistin-resistant Acinetobacter baumannii M89941; format: toxicity; settings: human red blood cells, read-out: TI; in short: as §3
[21] = Therapeutic index, ratio of HC50 for human RBC to MIC for polymyxin B/colistin-resistant Acinetobacter baumannii M89953; format: toxicity; settings: human red blood cells, read-out: TI; in short: as §3
[22] = Therapeutic index, ratio of HC50 for human RBC to MIC for polymyxin B/colistin-resistant Acinetobacter baumannii M89949; format: toxicity; settings: human red blood cells, read-out: TI; in short: as §3
[23] = tested on: Acinetobacter baumannii; test: Antibacterial activity against Acinetobacter baumannii isolate 963618 measured after 24 hrs by microtiter dilution method; format: functional; settings: isolate 963618, 24 h; in short: as §1
[24] = tested on: Acinetobacter baumannii; test: Antibacterial activity against Acinetobacter baumannii isolate 961997 measured after 24 hrs by microtiter dilution method; format: functional; settings: isolate 961997, 24 h; in short: as §1
[25] = Therapeutic index, ratio of HC50 for human RBC to MIC for polymyxin B/colistin-resistant Acinetobacter baumannii M89963; format: toxicity; settings: human red blood cells, read-out: TI; in short: as §3
[26] = tested on: Acinetobacter baumannii; test: Antibacterial activity against Acinetobacter baumannii isolate 1002956 measured after 24 hrs by microtiter dilution method; format: functional; settings: isolate 1002956, 24 h; in short: as §1
[27] = tested on: Acinetobacter baumannii; test: Antibacterial activity against polymyxin B/colistin-resistant Acinetobacter baumannii M89941 measured after 24 hrs by microtiter dilution method; format: functional; settings: M89941, 24 h; in short: as §1
[28] = tested on: Acinetobacter baumannii; test: Antibacterial activity against Acinetobacter baumannii isolate 1021371 measured after 24 hrs by microtiter dilution method; format: functional; settings: isolate 1021371, 24 h; in short: as §1
[29] = tested on: Acinetobacter baumannii; test: Antibacterial activity against Acinetobacter baumannii isolate 964304 measured after 24 hrs by microtiter dilution method; format: functional; settings: isolate 964304, 24 h; in short: as §1
[30] = tested on: Acinetobacter baumannii; test: Antibacterial activity against Acinetobacter baumannii isolate 965463 measured after 24 hrs by microtiter dilution method; format: functional; settings: isolate 965463, 24 h; in short: as §1
[31] = tested on: Acinetobacter baumannii; test: Antibacterial activity against polymyxin B/colistin-resistant Acinetobacter baumannii M89955 measured after 24 hrs by microtiter dilution method; format: functional; settings: M89955, 24 h; in short: as §1
[32] = tested on: Acinetobacter baumannii; test: Antibacterial activity against Acinetobacter baumannii isolate 1035166 measured after 24 hrs by microtiter dilution method; format: functional; settings: isolate 1035166, 24 h; in short: as §1
[33] = tested on: Acinetobacter baumannii; test: Antibacterial activity against Acinetobacter baumannii isolate 1007660 measured after 24 hrs by microtiter dilution method; format: functional; settings: isolate 1007660, 24 h; in short: as §1
[34] = tested on: Acinetobacter baumannii; test: Antibacterial activity against Acinetobacter baumannii isolate 1001611 measured after 24 hrs by microtiter dilution method; format: functional; settings: isolate 1001611, 24 h; in short: as §1
[35] = tested on: Acinetobacter baumannii; test: Antibacterial activity against Acinetobacter baumannii isolate 1017395 measured after 24 hrs by microtiter dilution method; format: functional; settings: isolate 1017395, 24 h; in short: as §1
[36] = tested on: Acinetobacter baumannii; test: Antibacterial activity against Acinetobacter baumannii isolate 952654 measured after 24 hrs by microtiter dilution method; format: functional; settings: isolate 952654, 24 h; in short: as §1
[37] = tested on: Acinetobacter baumannii; test: Antibacterial activity against Acinetobacter baumannii isolate 981650 measured after 24 hrs by microtiter dilution method; format: functional; settings: isolate 981650, 24 h; in short: as §1
[38] = tested on: Acinetobacter baumannii; test: Antibacterial activity against Acinetobacter baumannii isolate 968886 measured after 24 hrs by microtiter dilution method; format: functional; settings: isolate 968886, 24 h; in short: as §1

With CC(=O)N[C@H](CCCCN)C(=O)N[C@H](CC(C)C)C(=O)N[C@@H](CN)C(=O)N[C@H](CO)C(=O)N[C@H](CC(C)C)C(=O)N[C@H](CC(C)C)C(=O)N[C@@H](CN)C(=O)N[C@@H](C(=O)N[C@H](CC(C)C)C(=O)N[C@H](CO)C(=O)N[C@@H](CN)C(=O)N[C@H](C)C(=O)N[C@H](C)C(=O)N[C@H](C)C(=O)N[C@H](C)C(=O)N[C@H](C)C(=O)N[C@H](CC(C)C)C(=O)N[C@@H](CN)C(=O)N[C@@H](C(=O)N[C@H](CC(C)C)C(=O)N[C@H](CC(C)C)C(=O)N[C@@H](CN)C(=O)N[C@H](C)C(=O)N[C@H](CC(C)C)C(=O)N[C@H](CO)C(=O)N[C@@H](CN)C(N)=O)[C@H](C)O)[C@H](C)O (Ac-[dK][dL][Dap][dS][dL][dL][Dap][dT][dL][dS][Dap][dA][dA][dA][dA][dA][dL][Dap][dT][dL][dL][Dap][dA][dL][dS][Dap]-NH2) the MIC [1] was 0.8 µM (≈ 2 µg/mL), the Ratio [2] was 4 - 16 and the selectivity ratio [3] was 2.2. The MIC [4] was 1.6 µM (≈ 4 µg/mL), the HC50 at 18 h [5] was 2900 nM and the MIC [6] was 1.6 µM (≈ 4 µg/mL). It also gave an MIC [7] of 1.6 µM (≈ 4 µg/mL), an MIC [8] of 1.6 µM (≈ 4 µg/mL) and an MIC [9] of 0.8 µM (≈ 2 µg/mL). The MIC [10] was 3.2 µM (≈ 8 µg/mL), the MIC [11] was 12.5 µM and the MIC [12] was 1.6 µM (≈ 4 µg/mL). It also gave an MIC [13] of 0.8 µM (≈ 2 µg/mL), an MIC [14] of 1.6 µM (≈ 4 µg/mL) and an MIC [15] of 0.8 µM (≈ 2 µg/mL). It also gave a selectivity ratio [16] of 2.2, an MIC [17] of 0.8 µM (≈ 2 µg/mL) and an MIC [18] of 3.2 µM (≈ 8 µg/mL). The selectivity ratio [19] was 2.2, the selectivity ratio [20] was 2.2 and the selectivity ratio [21] was 2.2. For the same compound, the selectivity ratio [22] was 2.2, the MIC [23] was 1.6 µM (≈ 4 µg/mL) and the MIC [24] was 3.2 µM (≈ 8 µg/mL). It also gave a selectivity ratio [25] of 2.2, an MIC [26] of 1.6 µM (≈ 4 µg/mL) and an MIC [27] of 1.6 µM (≈ 4 µg/mL). It also gave an MIC [28] of 0.8 µM (≈ 2 µg/mL), an MIC [29] of 3.2 µM (≈ 8 µg/mL) and an MIC [30] of 3.2 µM (≈ 8 µg/mL). It also gave an MIC [31] of 1.6 µM (≈ 4 µg/mL), an MIC [32] of 3.2 µM (≈ 8 µg/mL) and an MIC [33] of 3.2 µM (≈ 8 µg/mL). It also gave an MIC [34] of 1.6 µM (≈ 4 µg/mL), an MIC [35] of 3.2 µM (≈ 8 µg/mL) and an MIC [36] of 6.4 µM (≈ 16 µg/mL). It also gave an MIC [37] of 1.6 µM (≈ 4 µg/mL) and an MIC [38] of 1.6 µM (≈ 4 µg/mL).
